Measurements as given in ChEMBL document CHEMBL1667803, “Inhibitory effects of ethacrynic acid analogues lacking the α,β-unsaturated carbonyl unit and para-acylated phenols on human cancer cells” (2011).
Calls of active or inactive are those of the source. The rule behind the calls is not given here.

Key:
Format in all cases: functional
[1] = system: LNCaP C4-2B; experiment: Inhibition of migration of human C4-2B cells at 100 uM after 24 hrs
How it was run: (§1)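 Wound-healing migration assay. Confluent monolayers were washed twice with PBS and scratched to leave a gap of about 1500 µm, then imaged. Fresh medium was added with or without compound, at concentrations set from the 24 h MTT assay. The wound was imaged again after 24 h. Migration was quantified against the earlier images as migratory velocity (µm/h).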

[2] = (§2) Inhibition of migration of human Hs578Ts(i)8 cells at 100 uM after 24 hrs; how it was run: as §1
[3] = system: LNCaP C4-2B; experiment: […] human C4-2B cells assessed as reduction in cell viability after 24 hrs
How it was run: (§3)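 MTT viability assay. Cells seeded at 1.5×10^4 per well in medium with 5% FBS and penicillin/streptomycin, then grown 24 h at 37 °C in 5% CO2. Treated 24 h at 1, 5, 10, 20, 40, 60, 80 and 100 μM. Half the medium was removed before adding MTT, and optical density was read. Three independent experiments were run per concentration. OD80/IC20 (20% inhibition) was read from the graphs.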

[4] = […] human Hs578Ts(i)8 cells assessed as reduction in cell viability after 24 hrs; how it was run: as §3
[5] = organism: Homo sapiens; experiment: as §2; how it was run: as §1

Structure (SMILES)	inhibition at 100 µM [1]	inhibition at 100 µM [2]	IC20 [3]	IC20 [4]	inhibition [1]	inhibition [5]
CCC(=O)c1ccc(O)cc1 [PAROXYPROPIONE]	25%	28%	> 100 µM	> 100 µM	–	–
CCCC(=O)c1ccc(OCC(=O)OCC)c(C)c1C	–	–	50 µM	> 100 µM	inactive	inactive
CCCC(=O)c1ccc(OCC(=O)O)c(C)c1C	–	–	> 100 µM	> 100 µM	inactive	inactive
CCOC(=O)COc1ccc(C(=O)CC)c(C)c1C	–	–	> 100 µM	> 100 µM	inactive	inactive
CCC(=O)c1ccc(O)c(C)c1C	–	17%	> 100 µM	> 100 µM	inactive	–
CCOC(=O)COc1ccc(C(=O)CC)c(C)c1	23%	19%	> 100 µM	> 100 µM	–	–
CCC(=O)c1ccc(OCC(=O)O)c(C)c1C	–	–	> 100 µM	> 100 µM	inactive	inactive
C=C(CC)C(=O)c1ccc(OCC(=O)O)c(Cl)c1Cl [ETHACRYNIC ACID]	–	–	10 µM	80 µM	inactive	inactive
CCC(=O)c1ccc(O)cc1C	65%	86%	> 100 µM	> 100 µM	–	–
